PDI turbidity = inhibitors of human protein disulfide isomerase; P07237; PDI insulin aggregation turbidity, A650, 90 min; inhibition, % at 10 µM; hit rate 0.052% among 350,000;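 active = mean inhibition across replicates of 30% or more, whatever share of single replicates reach that level; inconclusive = mean inhibition below 30% while every single replicate reaches 30%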
S100A4 inh HTS = S100A4-myosin IIA interaction inhibition | S100A4/TAMRA-MyoIIA peptide fluorescence polarization | P26447 | inhibition, % at 10.7 µM | hit rate 0.14% among 360,000;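 active = mean inhibition of at least 70% across replicates, with every replicate also reaching that level; inconclusive = mean inhibition reaches 70% but some replicates fall short; inactive = mean inhibition below 70%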
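Assay system: human S100A4 monomer with TAMRA-labelled myosin IIA peptide / Buffer or medium: Calcium-containing HEPES buffer, pH 7.2 / Reagent: TAMRA-labelled myosin IIA heavy-chain peptide probe, 5 nM / Compound: one dose per compound / Timing: polarization read 5 min after assay mix addition, stable 5–60 min / Benchmarks: neutral control DMSO, positive control TFP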
ERAP1 HTS inh = inhibitors of human ERAP1 aminopeptidase; inhibition, % at 10.7 µM; AID 652197; Q9NZ08; recombinant ERAP1, Leu-AMC fluorescence, 60 min; hit rate 0.15% among 340,000;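 active = mean replicate inhibition of at least 30%, or all replicates individually reaching that 30% level; inactive = mean below 30% and not every replicate reaching it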;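 also: 0% = neutral control wells and 100% = L-leucinethiol positive control wells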
FGF22 binding-1 = shifts melting point of recombinant human FGF22. Q9HCT0. recombinant FGF22 thermal shift, SYPRO orange fluorescence; percent of sucrose octasulfate shift, DMSO zero. activity (Tm shift, normalised), % at 9.99 µM. hit rate 1.5% among 340,000. AID 651658;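 active = mean Tm shift, scaled 0 neutral to 100 positive control, at about 1.3% or above, every replicate too, limit read from the data; inconclusive = no clear call, values can overlap the other calls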
ERp5 block = blocks human ERp5 reductase activity on insulin. ERp5 insulin aggregation, absorbance 650 nm, 90 min. inhibition, % at 9.99 µM. hit rate 0.05% among 350,000;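 active = mean replicate inhibition above about 25%, with every replicate also reaching it, limit read from the data, passing the limit was not always enough; inconclusive = only one of those two criteria met; inactive = neither criterion met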
Target sequence (Q15084 whole entry, looked up): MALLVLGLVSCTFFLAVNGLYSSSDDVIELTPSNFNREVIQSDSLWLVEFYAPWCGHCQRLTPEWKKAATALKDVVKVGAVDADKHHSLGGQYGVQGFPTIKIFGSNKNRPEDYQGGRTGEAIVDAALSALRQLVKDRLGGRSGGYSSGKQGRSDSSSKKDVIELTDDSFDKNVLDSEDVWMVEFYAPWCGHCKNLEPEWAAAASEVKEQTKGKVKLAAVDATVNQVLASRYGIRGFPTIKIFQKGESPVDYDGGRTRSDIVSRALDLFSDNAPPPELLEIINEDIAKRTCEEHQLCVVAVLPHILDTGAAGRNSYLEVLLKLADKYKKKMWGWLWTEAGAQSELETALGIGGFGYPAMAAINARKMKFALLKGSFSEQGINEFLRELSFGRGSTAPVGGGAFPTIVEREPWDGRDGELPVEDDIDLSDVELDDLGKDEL
FGF22 binding-2 = binders of human FGF22 by thermal shift; recombinant FGF22 thermal shift, SYPRO orange fluorescence; thermal shift activity, °C (ΔTm) at 38 µM; hit rate 2% among 1,000; shares compounds with FGF22 binding-1;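 active = fitted rise in melting shift crosses a set limit at or below the top valid dose tested; inconclusive = flat fit at mid-level activity, or a poor quality fit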
TSA no protein = shows thermal shift signal without protein, FGF22 counter-screen; shares compounds with FGF22 binding-1; compound-only SYPRO orange thermal shift counter-screen, no protein; AC50, µM (highest dose often 38 µM); hit rate 2% among 1,000; AID 743019;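 active = rising signal whose fitted curve reaches the 0.54 level within the top valid dose, showing a melting point, actives reach about 13 µM in these data; inactive = the rest, including activity in the opposite direction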; also: value is where the raw curve crosses a fixed level and not half-maximal
The depositor's hits bear a star. Many of the other results were omitted from the sample, so hits are more common in it than they were.

Results for COc1ccc(C#Cc2ccc3c(c2)O[C@H](CN(C)S(=O)(=O)c2ccccc2F)[C@@H](C)CN([C@@H](C)CO)S3(=O)=O)cc1 ?
S100A4 inh HTS: 2; ERAP1 HTS inh: -3; FGF22 binding-1: 2.1*; ERp5 block: 7; FGF22 binding-2: 0.016; TSA no protein: 2.4µM*

What do the screens show for `COC(=O)C1=C(c2cc3ccccc3o2)C[C@@H]2CC[C@H]1N2C(=O)N1CCC(O)CC1`?
PDI turbidity: -4; S100A4 inh HTS: 1; FGF22 binding-1: 0; ERp5 block: -1

How did CCOC(=O)C(c1c(O)c2ccccc2oc1=O)c1c(O)c2ccccc2oc1=O do in these assays?
PDI turbidity: -2; S100A4 inh HTS: -2; ERAP1 HTS inh: -2; FGF22 binding-1: 1.8*; ERp5 block: 4; FGF22 binding-2: 0.003; TSA no protein: inactive

What do the screens show for `O=[N+]([O-])c1ccc(C(c2ccc([N+](=O)[O-])cc2)c2ccc([N+](=O)[O-])cc2)cc1`?
PDI turbidity: 0; S100A4 inh HTS: -1; ERAP1 HTS inh: -2; FGF22 binding-1: 0; ERp5 block: -2

How did CC[N+](C)(CC)CCCCOc1ccc2c(c1)C(=O)c1cc(OCCCC[N+](C)(CC)CC)ccc1-2 do in these assays?
PDI turbidity: -4; S100A4 inh HTS: 5; ERAP1 HTS inh: 68*; FGF22 binding-1: 0

How did Cc1nc2cc(C(=O)N3CCC4(CC3)OCCO4)ccc2n1-c1ccc(Br)cc1 do in these assays?
PDI turbidity: 0

Results for CCOCC(=O)NC1CCSC1=O (stereo unspecified) ?
PDI turbidity: 1

Results for Cc1cc(C(=O)CN2CCCC2)c(C)n1-c1ccc(F)cc1 ?
PDI turbidity: -6; S100A4 inh HTS: -3; ERAP1 HTS inh: -1; FGF22 binding-1: 0; ERp5 block: -5

How did CC(C)(C)n1nnnc1C(C1CC1)N1CCC2(CC1)C(=O)NCN2c1ccccc1 (stereo unspecified) do in these assays?
S100A4 inh HTS: -3; FGF22 binding-1: 0; ERp5 block: 2

Results for O=c1ccc2cc(O[C@@H]3O[C@@H](CO)[C@H](O)[C@@H](O)[C@@H]3O)c(O)cc2o1 ?
PDI turbidity: -5; S100A4 inh HTS: 0; ERAP1 HTS inh: active; FGF22 binding-1: 0; ERp5 block: 1

How did C/C=C/c1ccc([C@@H]2[C@H]3CN(C(=O)Cc4ccncc4)CCCCN3[C@H]2CO)cc1 do in these assays?
S100A4 inh HTS: -7; ERAP1 HTS inh: 1; FGF22 binding-1: 1.3*; ERp5 block: -1; FGF22 binding-2: 0.039; TSA no protein: inactive

How did CC(C)c1ccc(-n2c(O)c(/C=N/NC(=O)c3ccccc3O)c(=O)[nH]c2=S)cc1 do in these assays?
PDI turbidity: -1; S100A4 inh HTS: -5; FGF22 binding-1: 1.4*; ERp5 block: 2; FGF22 binding-2: 0.37; TSA no protein: inactive

What do the screens show for `C=C1C(=O)OC2CCN3CC=C(COC(=O)C(C)(O)C4(CO4)C1C)C23` (stereo unspecified)?
S100A4 inh HTS: 1; ERAP1 HTS inh: -3; FGF22 binding-1: 0; ERp5 block: 1

Results for CN(C(=O)Oc1cccc2ccccc12)C1C=CCC1 (stereo unspecified) ?
PDI turbidity: 0; S100A4 inh HTS: -4; ERAP1 HTS inh: -3; FGF22 binding-1: 43*; ERp5 block: -10

How did C[n+]1ccc(-c2ccncc2)cc1 do in these assays?
PDI turbidity: -3; S100A4 inh HTS: -3; ERAP1 HTS inh: 31*; FGF22 binding-1: 0; ERp5 block: -2

What do the screens show for `NC(=S)/N=C/c1c(O)[nH]c(=O)[nH]c1=O`?
PDI turbidity: -7; S100A4 inh HTS: 2; ERAP1 HTS inh: 22; FGF22 binding-1: 43*; ERp5 block: 4

Screening data deposited in PubChem BioAssay by Broad Institute.
